According to ChEMBL document CHEMBL4007456, “Heterocyclyl Tetracyclines. 1. 7-Trifluoromethyl-8-Pyrrolidinyltetracyclines: Potent, Broad Spectrum Antibacterial Agents with Enhanced Activity against Pseudomonas aeruginosa” (2017):
Converted amounts (≈) assume the structure as drawn.

The molecules below were run on Klebsiella pneumoniae (assay: Antibacterial activity against gram-negative Klebsiella pneumoniae KP457 harboring blacTX-M-15 extended spectrum beta-lactamase gene by CLSI method).
Assay type: functional
Method in brief: (§1)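 CLSI broth microdilution MIC in fresh cation-adjusted Mueller Hinton broth, supplemented with defibrinated horse blood where appropriate. Compounds serially diluted in sterile deionized water. Runs accepted when comparator antibiotics against ATCC quality-control strains fell within recommended ranges.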

SMILES | MIC [µg/mL]
CCN1CCC[C@H]1c1cc(O)c2c(c1C(F)(F)F)C[C@H]1C[C@H]3[C@H](N(C)C)C(O)=C(C(N)=O)C(=O)[C@@]3(O)C(O)=C1C2=O | 4 (≈ 6.9 µM)
CN(C)[C@@H]1C(O)=C(C(N)=O)C(=O)[C@@]2(O)C(O)=C3C(=O)c4c(O)cc(C5CCCN5)c(OC(F)(F)F)c4C[C@H]3C[C@@H]12 (stereo not given in full) | 0.25 (≈ 0.441 µM)

The molecules below were run on Enterobacter cloacae (assay: Antibacterial activity against gram-negative Enterobacter cloacae EC1603 harboring tet(A) by CLSI method).
Assay type: functional
Method in brief: as §1

SMILES | MIC [µg/mL]
CCN1CCC[C@H]1c1cc(O)c2c(c1C(F)(F)F)C[C@H]1C[C@H]3[C@H](N(C)C)C(O)=C(C(N)=O)C(=O)[C@@]3(O)C(O)=C1C2=O | 4 (≈ 6.9 µM)
CN(C)[C@@H]1C(O)=C(C(N)=O)C(=O)[C@@]2(O)C(O)=C3C(=O)c4c(O)cc(C5CCCN5)c(OC(F)(F)F)c4C[C@H]3C[C@@H]12 (stereo not given in full) | 16 (≈ 28.2 µM)

These molecules were tested on Staphylococcus aureus (assay: Antibacterial activity against gram-positive Staphylococcus aureus SA158 harboring tet(K) by CLSI method).
Assay type: functional
Method in brief: as §1

SMILES | MIC [µg/mL]
CCN1CCC[C@H]1c1cc(O)c2c(c1C(F)(F)F)C[C@H]1C[C@H]3[C@H](N(C)C)C(O)=C(C(N)=O)C(=O)[C@@]3(O)C(O)=C1C2=O | ≤ 0.0156
CN(C)[C@@H]1C(O)=C(C(N)=O)C(=O)[C@@]2(O)C(O)=C3C(=O)c4c(O)cc(C5CCCN5)c(OC(F)(F)F)c4C[C@H]3C[C@@H]12 (stereo not given in full) | ≤ 0.0156

Each molecule was assayed on Burkholderia cenocepacia (assay: Antibacterial activity against gram-negative Burkholderia cenocepacia BC240 by CLSI method).
Assay type: functional
Method in brief: (§2)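 Defibrinated horse blood added where appropriate. Compounds serially diluted in sterile deionized water. Strains from ATCC unless otherwise noted. Runs accepted when comparator antibiotics fell within QC ranges for ATCC quality control strains.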

SMILES | MIC [µg/mL]
CCN1CCC[C@H]1c1cc(O)c2c(c1C(F)(F)F)C[C@H]1C[C@H]3[C@H](N(C)C)C(O)=C(C(N)=O)C(=O)[C@@]3(O)C(O)=C1C2=O | 8 (≈ 13.8 µM)
CN(C)[C@@H]1C(O)=C(C(N)=O)C(=O)[C@@]2(O)C(O)=C3C(=O)c4c(O)cc(C5CCCN5)c(OC(F)(F)F)c4C[C@H]3C[C@@H]12 (stereo not given in full) | 8 (≈ 14.1 µM)

Each molecule was assayed on Enterococcus faecalis (assay: Antibacterial activity against gram-positive Enterococcus faecalis EFs327 harboring tet(M) by CLSI method).
Assay type: functional
Method in brief: as §1

SMILES | MIC [µg/mL]
CCN1CCC[C@H]1c1cc(O)c2c(c1C(F)(F)F)C[C@H]1C[C@H]3[C@H](N(C)C)C(O)=C(C(N)=O)C(=O)[C@@]3(O)C(O)=C1C2=O | 0.5 (≈ 0.863 µM)
CN(C)[C@@H]1C(O)=C(C(N)=O)C(=O)[C@@]2(O)C(O)=C3C(=O)c4c(O)cc(C5CCCN5)c(OC(F)(F)F)c4C[C@H]3C[C@@H]12 (stereo not given in full) | 1 (≈ 1.76 µM)

These molecules were tested on Streptococcus pneumoniae (assay: Antibacterial activity against gram-positive Streptococcus pneumoniae SP160 harboring tet(M) by CLSI method).
Assay type: functional
Method in brief: as §1

SMILES | MIC [µg/mL]
CCN1CCC[C@H]1c1cc(O)c2c(c1C(F)(F)F)C[C@H]1C[C@H]3[C@H](N(C)C)C(O)=C(C(N)=O)C(=O)[C@@]3(O)C(O)=C1C2=O | ≤ 0.0156
CN(C)[C@@H]1C(O)=C(C(N)=O)C(=O)[C@@]2(O)C(O)=C3C(=O)c4c(O)cc(C5CCCN5)c(OC(F)(F)F)c4C[C@H]3C[C@@H]12 (stereo not given in full) | ≤ 0.0156

What follows are molecules tested on Escherichia coli (assay: Antibacterial activity against gram-negative Escherichia coli EC107 by CLSI method).
Assay type: functional
Method in brief: as §2, with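 “Broth microdilution MIC per CLSI in cation-adjusted Mueller Hinton broth, prepared fresh and held at 4 °C. Defibrinated” for “Defibrinated”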

SMILES | MIC [µg/mL]
CCN1CCC[C@H]1c1cc(O)c2c(c1C(F)(F)F)C[C@H]1C[C@H]3[C@H](N(C)C)C(O)=C(C(N)=O)C(=O)[C@@]3(O)C(O)=C1C2=O | ≤ 0.0156
CN(C)[C@@H]1C(O)=C(C(N)=O)C(=O)[C@@]2(O)C(O)=C3C(=O)c4c(O)cc(C5CCCN5)c(OC(F)(F)F)c4C[C@H]3C[C@@H]12 (stereo not given in full) | ≤ 0.0156

These molecules were tested on Staphylococcus aureus (assay: Antibacterial activity against gram-positive Staphylococcus aureus SA101 by CLSI method).
Assay type: functional
Method in brief: as §2, with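 “Broth microdilution MIC per CLSI in cation-adjusted Mueller Hinton broth, prepared fresh and held at 4 °C. Defibrinated” for “Defibrinated”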

SMILES | MIC [µg/mL]
CCN1CCC[C@H]1c1cc(O)c2c(c1C(F)(F)F)C[C@H]1C[C@H]3[C@H](N(C)C)C(O)=C(C(N)=O)C(=O)[C@@]3(O)C(O)=C1C2=O | 0.0312 (≈ 0.0538 µM)
CN(C)[C@@H]1C(O)=C(C(N)=O)C(=O)[C@@]2(O)C(O)=C3C(=O)c4c(O)cc(C5CCCN5)c(OC(F)(F)F)c4C[C@H]3C[C@@H]12 (stereo not given in full) | 0.125 (≈ 0.22 µM)

These molecules were tested on Staphylococcus aureus (assay: Antibacterial activity against gram-positive Staphylococcus aureus SA161 harboring tet(M) by CLSI method).
Assay type: functional
Method in brief: as §1

SMILES | MIC [µg/mL]
CCN1CCC[C@H]1c1cc(O)c2c(c1C(F)(F)F)C[C@H]1C[C@H]3[C@H](N(C)C)C(O)=C(C(N)=O)C(=O)[C@@]3(O)C(O)=C1C2=O | 1 (≈ 1.73 µM)
CN(C)[C@@H]1C(O)=C(C(N)=O)C(=O)[C@@]2(O)C(O)=C3C(=O)c4c(O)cc(C5CCCN5)c(OC(F)(F)F)c4C[C@H]3C[C@@H]12 (stereo not given in full) | 2 (≈ 3.52 µM)

What follows are molecules tested on Stenotrophomonas maltophilia (assay: Antibacterial activity against gram-negative Stenotrophomonas maltophilia SM256 by CLSI method).
Assay type: functional
Method in brief: as §2, with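 “Broth microdilution MIC per CLSI in cation-adjusted Mueller Hinton broth, prepared fresh and held at 4 °C. Defibrinated” for “Defibrinated”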

SMILES | MIC [µg/mL]
CCN1CCC[C@H]1c1cc(O)c2c(c1C(F)(F)F)C[C@H]1C[C@H]3[C@H](N(C)C)C(O)=C(C(N)=O)C(=O)[C@@]3(O)C(O)=C1C2=O | 1 (≈ 1.73 µM)
CN(C)[C@@H]1C(O)=C(C(N)=O)C(=O)[C@@]2(O)C(O)=C3C(=O)c4c(O)cc(C5CCCN5)c(OC(F)(F)F)c4C[C@H]3C[C@@H]12 (stereo not given in full) | 2 (≈ 3.52 µM)

What follows are molecules tested on Enterococcus faecium (assay: Antibacterial activity against gram-positive Enterococcus faecium EFm404 harboring tet(M) by CLSI method).
Assay type: functional
Method in brief: as §1

SMILES | MIC [µg/mL]
CCN1CCC[C@H]1c1cc(O)c2c(c1C(F)(F)F)C[C@H]1C[C@H]3[C@H](N(C)C)C(O)=C(C(N)=O)C(=O)[C@@]3(O)C(O)=C1C2=O | 0.125 (≈ 0.216 µM)
CN(C)[C@@H]1C(O)=C(C(N)=O)C(=O)[C@@]2(O)C(O)=C3C(=O)c4c(O)cc(C5CCCN5)c(OC(F)(F)F)c4C[C@H]3C[C@@H]12 (stereo not given in full) | 0.125 (≈ 0.22 µM)

Each molecule was assayed on Escherichia coli (assay: Antibacterial activity against gram-negative Escherichia coli EC155 harboring tet(A) by CLSI method).
Assay type: functional
Method in brief: as §1

SMILES | MIC [µg/mL]
CCN1CCC[C@H]1c1cc(O)c2c(c1C(F)(F)F)C[C@H]1C[C@H]3[C@H](N(C)C)C(O)=C(C(N)=O)C(=O)[C@@]3(O)C(O)=C1C2=O | 0.5 (≈ 0.863 µM)
CN(C)[C@@H]1C(O)=C(C(N)=O)C(=O)[C@@]2(O)C(O)=C3C(=O)c4c(O)cc(C5CCCN5)c(OC(F)(F)F)c4C[C@H]3C[C@@H]12 (stereo not given in full) | 8 (≈ 14.1 µM)

What follows are molecules tested on Acinetobacter baumannii (assay: Antibacterial activity against gram-negative Acinetobacter baumannii AB250 by CLSI method).
Assay type: functional
Method in brief: as §2, with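 “Broth microdilution MIC per CLSI in cation-adjusted Mueller Hinton broth, prepared fresh and held at 4 °C. Defibrinated” for “Defibrinated”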

SMILES | MIC [µg/mL]
CCN1CCC[C@H]1c1cc(O)c2c(c1C(F)(F)F)C[C@H]1C[C@H]3[C@H](N(C)C)C(O)=C(C(N)=O)C(=O)[C@@]3(O)C(O)=C1C2=O | 1 (≈ 1.73 µM)
CN(C)[C@@H]1C(O)=C(C(N)=O)C(=O)[C@@]2(O)C(O)=C3C(=O)c4c(O)cc(C5CCCN5)c(OC(F)(F)F)c4C[C@H]3C[C@@H]12 (stereo not given in full) | 2 (≈ 3.52 µM)

The molecules below were run on Pseudomonas aeruginosa (assay: Antibacterial activity against gram-negative Pseudomonas aeruginosa PA555 by CLSI method).
Assay type: functional
Method in brief: as §2, with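 “Broth microdilution MIC per CLSI in cation-adjusted Mueller Hinton broth, prepared fresh and held at 4 °C. Defibrinated” for “Defibrinated”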

SMILES | MIC [µg/mL]
CCN1CCC[C@H]1c1cc(O)c2c(c1C(F)(F)F)C[C@H]1C[C@H]3[C@H](N(C)C)C(O)=C(C(N)=O)C(=O)[C@@]3(O)C(O)=C1C2=O | 32 (≈ 55.2 µM)
CN(C)[C@@H]1C(O)=C(C(N)=O)C(=O)[C@@]2(O)C(O)=C3C(=O)c4c(O)cc(C5CCCN5)c(OC(F)(F)F)c4C[C@H]3C[C@@H]12 (stereo not given in full) | 8 (≈ 14.1 µM)

What follows are molecules tested on Proteus mirabilis (assay: Antibacterial activity against gram-negative Proteus mirabilis PM385 by CLSI method).
Assay type: functional
Method in brief: as §2, with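 “Broth microdilution MIC per CLSI in cation-adjusted Mueller Hinton broth, prepared fresh and held at 4 °C. Defibrinated” for “Defibrinated”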

SMILES | MIC [µg/mL]
CCN1CCC[C@H]1c1cc(O)c2c(c1C(F)(F)F)C[C@H]1C[C@H]3[C@H](N(C)C)C(O)=C(C(N)=O)C(=O)[C@@]3(O)C(O)=C1C2=O | 4 (≈ 6.9 µM)
CN(C)[C@@H]1C(O)=C(C(N)=O)C(=O)[C@@]2(O)C(O)=C3C(=O)c4c(O)cc(C5CCCN5)c(OC(F)(F)F)c4C[C@H]3C[C@@H]12 (stereo not given in full) | 1 (≈ 1.76 µM)
